Test [1] deals with MCF-7 (breast) cancer cell line. In words: MTT assay, cell viability, MCF-7. The settings on record: Homo sapiens, MCF7, 48 h, read-out: Cell viability (%) MCF-7 (breast), 100 μg/μL concentration of compound, 48 h, MTT, mean ± SD in triplicate. The test is classed as cell-based. The gist of the method:
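Human MCF-7 breast cancer cells grown in DMEM with 10% FBS and 1% penicillin–streptomycin at 37 °C, 5% CO2, humidified. Test compound in DMSO (under 1% final) added at various dilutions for 48 h. MTT (5 mg/mL stock) then added for 240 min at 37 °C. Formazan dissolved in DMSO and absorbance read at 490 nm. Percent viability calculated; triplicate, mean ± SD.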
(In general: Formazan colour is commonly taken as a measure of viable cells.)

The subject of test [2] is A549 (lung) cancer cell line. In words: MTT assay, cell viability and IC50, A549. The test is classed as cell-based. The settings on record: Homo sapiens; for viability: A549, 48 h, read-out: Cell viability (%) A549 (lung), 100 μg/μL concentration of compound, 48 h, MTT, mean ± SD in triplicate. The gist of the method:
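A549 human lung cancer cells were grown in DMEM with 10% FBS and 1% penicillin–streptomycin at 37 °C in humidified 5% CO2. Cells were seeded in 96-well plates and exposed for 48 h to serial dilutions of the test compound in DMSO (<1% final). MTT (5 mg/mL solution as added) was applied for 240 min at 37 °C. Formazan was dissolved in DMSO and A490 read for % viability. Triplicate; mean ± SD.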

Broadly, the IC50 is the concentration that gives 50% inhibition.

`Cn1c(=O)c2c(ncn2Cc2nnc(SCC(=O)Nc3ccc(F)cc3)n2-c2ccccc2)n(C)c1=O` [Compound 11e, 2-(5-((1,3-Dimethyl-2,6-dioxo-2,3-dihydro-1H-purin-7(6H)-yl)methyl)-4-phenyl-4H-1,2,4-triazol-3-ylthio)-N-(4-fluorophenyl)acetamide]: the values for the viability in test [1] and in test [2] were 54.8 ± 4.88% and 52.1 ± 3.66%, respectively.

As for `Cc1ccc(NC(=O)CSc2nnc(Cn3cnc4c3c(=O)n(C)c(=O)n4C)n2-c2ccccc2)cc1C` [Compound 11h, 2-(5-((1,3-Dimethyl-2,6-dioxo-2,3-dihydro-1H-purin-7(6H)-yl)methyl)-4-phenyl-4H-1,2,4-triazol-3-ylthio)-N-(3,4-dimethylphenyl)acetamide], the figures for the viability in test [1] and in test [2] were 33.2 ± 2.77% and 55.4 ± 4.6%, respectively.

Take `Cc1ccc(NC(=O)CSc2nnc(Cn3cnc4c3c(=O)n(C)c(=O)n4C)n2-c2ccccc2)cc1` [Compound 11g, 2-(5-((1,3-Dimethyl-2,6-dioxo-2,3-dihydro-1H-purin-7(6H)-yl)methyl)-4-phenyl-4H-1,2,4-triazol-3-ylthio)-N-p-tolylacetamide]: the figures for the viability in test [1] and in test [2] were 31.8 ± 3.16% and 21.7 ± 1.6%, respectively. For the same compound, in test [2] (A549, read-out: IC50 (μM) A549 (lung)), the IC50 was found to be 1.25 ± 1.6 µM.

Take `Cn1c(=O)c2c(ncn2Cc2nnc(SCC(=O)Nc3ccccc3)n2-c2ccccc2)n(C)c1=O` [Compound 11a, 2-(5-((1,3-Dimethyl-2,6-dioxo-2,3-dihydro-1H-purin-7(6H)-yl)methyl)-4-phenyl-4H-1,2,4-triazol-3-ylthio)-N-phenylacetamide]: the viability in test [1] came to 34.7 ± 2.49%; in test [2] it was 59.6 ± 1.36%.

`Cc1ccc(NC(=O)CSc2nnc(Cn3cnc4c3c(=O)n(C)c(=O)n4C)n2-c2ccccc2)c(C)c1` [Compound 11c, 2-(5-((1,3-Dimethyl-2,6-dioxo-2,3-dihydro-1H-purin-7(6H)-yl)methyl)-4-phenyl-4H-1,2,4-triazol-3-ylthio)-N-(2,4-dimethylphenyl)acetamide]: the results for the viability in test [1] and in test [2] were 38.7 ± 2.07% and 26.1 ± 1.86%, respectively.

On to `Cn1c(=O)c2c(ncn2Cc2nnc(SCC(=O)Nc3ccc(Cl)cc3Cl)n2-c2ccccc2)n(C)c1=O` [Compound 11b, N-(2,4-Dichlorophenyl)-2-(5-((1,3-dimethyl-2,6-dioxo-2,3-dihydro-1H-purin-7(6H)-yl)methyl)-4-phenyl-4H-1,2,4-triazol-3-ylthio)acetamide], for which the viability in test [1] is 69.4 ± 7.05%; in test [2], 52.6 ± 5.07%.

For the compound `Cn1c(=O)c2c(ncn2Cc2nnc(SCC(=O)Nc3ccccc3Cl)n2-c2ccccc2)n(C)c1=O` [Compound 11f, N-(2-Chlorophenyl)-2-(5-((1,3-dimethyl-2,6-dioxo-2,3-dihydro-1H-purin-7(6H)-yl)methyl)-4-phenyl-4H-1,2,4-triazol-3-ylthio)acetamide], the viability in test [1] worked out at 72.8 ± 6.35%; in test [2] it was 55.4 ± 4.11%.

Take `Cn1c(=O)c2c(ncn2CC(=O)O)n(C)c1=O` [Acefylline, Theophylline-7-acetic acid, reference compound]: the viability in test [1] was 86.3 ± 11.8%.

For the compound `Cn1c(=O)c2c(ncn2Cc2nnc(SCC(=O)Nc3ccccc3F)n2-c2ccccc2)n(C)c1=O` [Compound 11j, 2-(5-((1,3-Dimethyl-2,6-dioxo-2,3-dihydro-1H-purin-7(6H)-yl)methyl)-4-phenyl-4H-1,2,4-triazol-3-ylthio)-N-(2-fluorophenyl)acetamide], the viability in test [1] is 63.7 ± 3.54%; in test [2], 67.5 ± 4.27%.

As for `Cn1c(=O)c2c(ncn2Cc2nnc(SCC(=O)Nc3ccc(Cl)c(Cl)c3)n2-c2ccccc2)n(C)c1=O` [Compound 11d, N-(3,4-Dichlorophenyl)-2-(5-((1,3-dimethyl-2,6-dioxo-2,3-dihydro-1H-purin-7(6H)-yl)methyl)-4-phenyl-4H-1,2,4-triazol-3-ylthio)acetamide], the viability in test [1] turned out to be 38.1 ± 4.04%; in test [2], 46.2 ± 1.42%.

Source of the values: article PMC8154016 (ACS Omega, 2021).
